Assay [1] can be described thus: Induction of osteoblast differentiation in mouse calvarial cells assessed as compound concentration required for maximum increase in ALP activity using PNPP as substrate after 48 hrs. It counts as functional, Calvarial cell.
Assay [2] is described as follows: Induction of osteoblast differentiation in mouse calvarial cells assessed as increase in ALP activity using PNPP as substrate after 48 hrs. Conditions: Calvarial cell. It counts as functional, cell-based.
Another assay relates to Calvarial cell. Nature of the assay: Induction of mineralization in mouse calvarial cells assessed as calcium nodule formation at Emax incubated for 12 days by alizarin red-S staining based spectrophotometric method. It counts as functional. Put shortly:
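Primary mouse calvarial osteoblasts treated with or without compound for 12 days, fixed in 4% formaldehyde, stained with alizarin red-S, and the stain extracted and quantified by the acetic acid method.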

SMILES strings stand for the structures. Calls of active or inactive are those of the source. The rule behind the calls is not given here.

For the molecule `COc1cc2oc(=O)cc(-c3ccccc3)c2cc1OCCCBr`, the “Concentration giving maximal ALP increase” value in assay [1] is given as 100 pM. In addition, the EC50 – broadly, the concentration giving half of the maximal effect – in assay [2] was 5.9 nM. In addition, the result in the assay on Calvarial cell was Active.
For the molecule `COc1cc2oc(=O)cc(-c3ccccc3)c2cc1OCCCN1CCN(C)CC1`, the “Concentration giving maximal ALP increase” value in assay [1] is 100 pM. For the same molecule, the EC50 in assay [2] came out at 9.42 nM.
For the molecule `COc1cc2oc(=O)cc(-c3ccccc3)c2cc1OCCN1CCN(C)CC1`, the “Concentration giving maximal ALP increase” value in assay [1] is 1 pM. Further, the EC50 in assay [2] stood at 14.8 nM. Besides, in the assay on Calvarial cell, the result was Active.
Taken in the same sequence, the figures for `COc1cc2oc(=O)cc(-c3ccccc3)c2cc1OCCCCCBr` were 10000 pM, 5.7 nM and “Active”.
Take `COc1cc2oc(=O)cc(-c3ccccc3)c2cc1OCCCl`: in assay [1], the “Concentration giving maximal ALP increase” value was determined as 1 pM. Also, the EC50 in assay [2] is 19.4 nM.
Taken in the same sequence, the figures for `COc1cc2oc(=O)cc(-c3ccccc3)c2cc1OC(=O)c1ccc(Br)cc1` were 1e+06 pM and 0.8 nM.
`COc1cc2oc(=O)cc(-c3ccccc3)c2cc1OCCCN1CCCCC1`: the “Concentration giving maximal ALP increase” value in assay [1] came to 1 pM. In addition, the EC50 in assay [2] came to 7.6 nM. Also, the result in the assay with Calvarial cell was Active.
As for `COc1cc2oc(=O)cc(-c3ccccc3)c2cc1OCCCCCN1CCOCC1`, the “Concentration giving maximal ALP increase” value in assay [1] worked out at 10000 pM. For the same molecule, in assay [2], the EC50 turned out to be 900 nM. Further, the outcome in the assay with Calvarial cell was Active.
On the same counts, the results for `COc1cc2oc(=O)cc(-c3ccccc3)c2cc1OCCCCCN1CCCCC1` are 1 pM, 10.8 nM and “Active”.
On the same counts, the results for `COc1cc2oc(=O)cc(-c3ccccc3)c2cc1OCCN1CCOCC1` are 1 pM, 11.7 nM and “Active”.
On to `CCN1CCN(CCOc2cc3c(-c4ccccc4)cc(=O)oc3cc2OC)CC1`, for which the “Concentration giving maximal ALP increase” value in assay [1] was 1 pM. Moreover, the EC50 in assay [2] amounted to 13.6 nM. For the same molecule, in the assay with Calvarial cell, the result was Active.
On to `C/C=C(\C)C(=O)Oc1cc2c(-c3ccccc3)cc(=O)oc2cc1OC`, for which the “Concentration giving maximal ALP increase” value in assay [1] amounted to 1e+06 pM. Moreover, the concentration for a half-maximal effect (EC50) in assay [2] was determined as 1.1 nM.
As to `CCN1CCN(CCCCCOc2cc3c(-c4ccccc4)cc(=O)oc3cc2OC)CC1`, in assay [2], the EC50 is 12400 nM.
Turning to `CCN1CCN(CCCOc2cc3c(-c4ccccc4)cc(=O)oc3cc2OC)CC1`, the “Concentration giving maximal ALP increase” value in assay [1] turned out to be 10000 pM. Further, in assay [2], the EC50 came to 27.9 nM.
`COc1cc2oc(=O)cc(-c3ccccc3)c2cc1OC(=O)Cc1cccs1`: the “Concentration giving maximal ALP increase” value in assay [1] stood at 10000 pM. Also, the EC50 in assay [2] was found to be 7.4 nM.
